system: LNCaP; experiment: Antiproliferative activity against human LNCAP cells assessed as cell growth inhibition at 10 uM after 72 hrs by MTS assay; type: functional; settings: read-out: GI
Summary of the method: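 LNCaP cells grown in RPMI 1640 with 10% FCS at 37 °C, 5% CO2, seeded at 5000 per well. After 24 h, compound in DMSO (1% final) added at 10 µM for 72 h; DMSO controls. Viable cells by MTS absorbance at 490 nm; percent proliferation inhibition.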

Structure (SMILES) | inhibition of growth at 10 µM
COc1ccc2[nH]c3c([N+](=O)[O-])cc4[nH]ncc4c3c2c1 | 27%
Nc1cc2cn[nH]c2c2c1[nH]c1ccc(Cl)cc12 | 35%
Nc1cc2[nH]ncc2c2c1[nH]c1ccccc12 | 56%
COc1ccc2[nH]c3c([N+](=O)[O-])cc4cn[nH]c4c3c2c1 | 19%
O=[N+]([O-])c1cc2[nH]ncc2c2c1[nH]c1ccccc12 | 38%
O=[N+]([O-])c1cc2[nH]ncc2c2c1[nH]c1ccc(Cl)cc12 | 0%
O=[N+]([O-])c1cc2cn[nH]c2c2c1[nH]c1ccc(Cl)cc12 | 28%
Nc1cc2[nH]ncc2c2c1[nH]c1ccc(Cl)cc12 | 27%
Nc1cc2cn[nH]c2c2c1[nH]c1ccccc12 | 28%
O=[N+]([O-])c1cc2cn[nH]c2c2c1[nH]c1ccccc12 | 45%
COc1ccc2[nH]c3c(N)cc4cn[nH]c4c3c2c1 | 8%
COc1ccc2[nH]c3c(N)cc4[nH]ncc4c3c2c1 | 39%

system: PC-3; experiment: Antiproliferative activity against human PC3 cells assessed as cell growth inhibition after 72 hrs by MTS assay; type: functional, cell-based; settings: PC-3, 72 h

Structure (SMILES) | IC50
COc1ccc2[nH]c3c([N+](=O)[O-])cc4[nH]ncc4c3c2c1 | 2300 nM
O=[N+]([O-])c1cc2[nH]ncc2c2c1[nH]c1ccccc12 | 3000 nM

system: PC-3; experiment: Antiproliferative activity against human PC3 cells assessed as cell growth inhibition at 10 uM after 72 hrs by MTS assay; type: functional; settings: PC-3, 72 h, read-out: GI
Summary of the method: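 PC3 cells kept in RPMI 1640 plus 10% FCS (37 °C, 5% CO2) and plated at 2500 per well. Compound added 24 h later at 10 µM in DMSO (1% final), 72 h exposure, vehicle controls. MTS read at 490 nm; percent inhibition of proliferation.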

Structure (SMILES) | inhibition of growth at 10 µM
COc1ccc2[nH]c3c([N+](=O)[O-])cc4[nH]ncc4c3c2c1 | 74%
Nc1cc2cn[nH]c2c2c1[nH]c1ccc(Cl)cc12 | 43%
Nc1cc2[nH]ncc2c2c1[nH]c1ccccc12 | 56%
COc1ccc2[nH]c3c([N+](=O)[O-])cc4cn[nH]c4c3c2c1 | 29%
O=[N+]([O-])c1cc2[nH]ncc2c2c1[nH]c1ccccc12 | 85%
O=[N+]([O-])c1cc2[nH]ncc2c2c1[nH]c1ccc(Cl)cc12 | 50%
O=[N+]([O-])c1cc2cn[nH]c2c2c1[nH]c1ccc(Cl)cc12 | 51%
Nc1cc2[nH]ncc2c2c1[nH]c1ccc(Cl)cc12 | 45%
Nc1cc2cn[nH]c2c2c1[nH]c1ccccc12 | 31%
O=[N+]([O-])c1cc2cn[nH]c2c2c1[nH]c1ccccc12 | 59%
COc1ccc2[nH]c3c(N)cc4cn[nH]c4c3c2c1 | 28%
COc1ccc2[nH]c3c(N)cc4[nH]ncc4c3c2c1 | 46%

target: T1, Serine/threonine-protein kinase pim-3 (Homo sapiens, UniProt Q86V86); experiment: Inhibition of human PIM3 using RSRHSSYPAGT as substrate after 30 mins; settings: not given

Structure (SMILES) | IC50
O=[N+]([O-])c1cc2n[nH]cc2c2c1[nH]c1ccccc12 | 100 nM
COc1ccc2[nH]c3c([N+](=O)[O-])cc4n[nH]cc4c3c2c1 | 110 nM
O=[N+]([O-])c1cc2c[nH]nc2c2c1[nH]c1ccccc12 | 210 nM
O=[N+]([O-])c1cc2[nH]ncc2c2c1[nH]c1ccc(Cl)cc12 | 230 nM
Nc1cc2[nH]ncc2c2c1[nH]c1ccc(Cl)cc12 | 110 nM
COc1ccc2[nH]c3c(N)cc4n[nH]cc4c3c2c1 | 600 nM

Next, values leading:

IC50 | Structure (SMILES)
110 nM | COc1ccc2[nH]c3c([N+](=O)[O-])cc4c[nH]nc4c3c2c1
90 nM | O=[N+]([O-])c1cc2cn[nH]c2c2c1[nH]c1ccc(Cl)cc12
700 nM | COc1ccc2[nH]c3c(N)cc4cn[nH]c4c3c2c1

target: T1, Serine/threonine-protein kinase pim-3; experiment: Inhibition of human PIM3 assessed as residual activity using RSRHSSYPAGT as substrate at 1 uM after 30 mins; settings: not given

Structure (SMILES) | Activity
Nc1cc2cn[nH]c2c2c1[nH]c1ccc(Cl)cc12 | 55%
Nc1cc2[nH]ncc2c2c1[nH]c1ccccc12 | 66%
O=[N+]([O-])c1cc2[nH]ncc2c2c1[nH]c1ccccc12 | 28%
O=[N+]([O-])c1cc2[nH]ncc2c2c1[nH]c1ccc(Cl)cc12 | 26%
Nc1cc2[nH]ncc2c2c1[nH]c1ccc(Cl)cc12 | 28%
Nc1cc2cn[nH]c2c2c1[nH]c1ccccc12 | 63%
O=[N+]([O-])c1cc2cn[nH]c2c2c1[nH]c1ccccc12 | 22%
COc1ccc2[nH]c3c(N)cc4[nH]ncc4c3c2c1 | 51%

The next lines start with the values.

Activity | Structure (SMILES)
21% | COc1ccc2[nH]c3c([N+](=O)[O-])cc4[nH]ncc4c3c2c1
28% | COc1ccc2[nH]c3c([N+](=O)[O-])cc4cn[nH]c4c3c2c1
50% | O=[N+]([O-])c1cc2cn[nH]c2c2c1[nH]c1ccc(Cl)cc12
46% | COc1ccc2[nH]c3c(N)cc4cn[nH]c4c3c2c1

target: T1, Serine/threonine-protein kinase pim-3; experiment: Inhibition of human PIM3 assessed as residual activity using RSRHSSYPAGT as substrate at 10 uM after 30 mins; settings: not given

Structure (SMILES) | Activity
Nc1cc2cn[nH]c2c2c1[nH]c1ccc(Cl)cc12 | 14%
Nc1cc2[nH]ncc2c2c1[nH]c1ccccc12 | 20%
O=[N+]([O-])c1cc2[nH]ncc2c2c1[nH]c1ccccc12 | 17%
O=[N+]([O-])c1cc2[nH]ncc2c2c1[nH]c1ccc(Cl)cc12 | 19%
Nc1cc2[nH]ncc2c2c1[nH]c1ccc(Cl)cc12 | 7%
Nc1cc2cn[nH]c2c2c1[nH]c1ccccc12 | 20%
O=[N+]([O-])c1cc2cn[nH]c2c2c1[nH]c1ccccc12 | 16%
COc1ccc2[nH]c3c(N)cc4[nH]ncc4c3c2c1 | 16%

Other lines, results leading:

Activity | Structure (SMILES)
11% | COc1ccc2[nH]c3c([N+](=O)[O-])cc4[nH]ncc4c3c2c1
23% | COc1ccc2[nH]c3c([N+](=O)[O-])cc4cn[nH]c4c3c2c1
38% | O=[N+]([O-])c1cc2cn[nH]c2c2c1[nH]c1ccc(Cl)cc12
14% | COc1ccc2[nH]c3c(N)cc4cn[nH]c4c3c2c1

target: Serine/threonine-protein kinase pim-2 (Homo sapiens) (UniProt Q9P1W9); experiment: Inhibition of human PIM2 assessed as residual activity using RSRHSSYPAGT as substrate at 1 uM after 30 mins; settings: not given
Sequence (Q9P1W9 whole entry, looked up): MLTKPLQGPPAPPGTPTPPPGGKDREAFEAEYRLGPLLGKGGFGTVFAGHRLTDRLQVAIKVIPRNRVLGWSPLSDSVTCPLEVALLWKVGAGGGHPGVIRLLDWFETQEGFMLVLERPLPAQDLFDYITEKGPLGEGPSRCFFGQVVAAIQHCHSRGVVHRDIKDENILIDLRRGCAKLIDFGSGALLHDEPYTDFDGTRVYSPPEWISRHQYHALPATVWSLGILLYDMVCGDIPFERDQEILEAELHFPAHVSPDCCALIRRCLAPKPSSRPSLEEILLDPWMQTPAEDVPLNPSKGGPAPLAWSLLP

Structure (SMILES) | Activity
Nc1cc2cn[nH]c2c2c1[nH]c1ccc(Cl)cc12 | 115%
Nc1cc2[nH]ncc2c2c1[nH]c1ccccc12 | 96%
O=[N+]([O-])c1cc2[nH]ncc2c2c1[nH]c1ccccc12 | 49%
O=[N+]([O-])c1cc2[nH]ncc2c2c1[nH]c1ccc(Cl)cc12 | 57%
Nc1cc2[nH]ncc2c2c1[nH]c1ccc(Cl)cc12 | 107%
Nc1cc2cn[nH]c2c2c1[nH]c1ccccc12 | 116%
O=[N+]([O-])c1cc2cn[nH]c2c2c1[nH]c1ccccc12 | 76%
COc1ccc2[nH]c3c(N)cc4[nH]ncc4c3c2c1 | 123%

More lines, now with the values ahead:

Activity | Structure (SMILES)
54% | COc1ccc2[nH]c3c([N+](=O)[O-])cc4[nH]ncc4c3c2c1
77% | COc1ccc2[nH]c3c([N+](=O)[O-])cc4cn[nH]c4c3c2c1
90% | O=[N+]([O-])c1cc2cn[nH]c2c2c1[nH]c1ccc(Cl)cc12
120% | COc1ccc2[nH]c3c(N)cc4cn[nH]c4c3c2c1

target: Serine/threonine-protein kinase pim-2 (Homo sapiens) (UniProt Q9P1W9); experiment: Inhibition of human PIM2 assessed as residual activity using RSRHSSYPAGT as substrate at 10 uM after 30 mins; settings: not given

Structure (SMILES) | Activity
Nc1cc2cn[nH]c2c2c1[nH]c1ccc(Cl)cc12 | 79%
Nc1cc2[nH]ncc2c2c1[nH]c1ccccc12 | 71%
O=[N+]([O-])c1cc2[nH]ncc2c2c1[nH]c1ccccc12 | 38%
O=[N+]([O-])c1cc2[nH]ncc2c2c1[nH]c1ccc(Cl)cc12 | 54%
Nc1cc2[nH]ncc2c2c1[nH]c1ccc(Cl)cc12 | 34%
Nc1cc2cn[nH]c2c2c1[nH]c1ccccc12 | 78%
O=[N+]([O-])c1cc2cn[nH]c2c2c1[nH]c1ccccc12 | 46%
COc1ccc2[nH]c3c(N)cc4[nH]ncc4c3c2c1 | 54%

Results, then the molecule that gave them:

Activity | Structure (SMILES)
35% | COc1ccc2[nH]c3c([N+](=O)[O-])cc4[nH]ncc4c3c2c1
72% | COc1ccc2[nH]c3c([N+](=O)[O-])cc4cn[nH]c4c3c2c1
93% | O=[N+]([O-])c1cc2cn[nH]c2c2c1[nH]c1ccc(Cl)cc12
70% | COc1ccc2[nH]c3c(N)cc4cn[nH]c4c3c2c1

target: T2, Serine/threonine-protein kinase pim-1 (Homo sapiens, UniProt P11309); experiment: Inhibition of human PIM1 using RSRHSSYPAGT as substrate after 30 mins; settings: not given
Target sequence in this assay (P11309 whole entry): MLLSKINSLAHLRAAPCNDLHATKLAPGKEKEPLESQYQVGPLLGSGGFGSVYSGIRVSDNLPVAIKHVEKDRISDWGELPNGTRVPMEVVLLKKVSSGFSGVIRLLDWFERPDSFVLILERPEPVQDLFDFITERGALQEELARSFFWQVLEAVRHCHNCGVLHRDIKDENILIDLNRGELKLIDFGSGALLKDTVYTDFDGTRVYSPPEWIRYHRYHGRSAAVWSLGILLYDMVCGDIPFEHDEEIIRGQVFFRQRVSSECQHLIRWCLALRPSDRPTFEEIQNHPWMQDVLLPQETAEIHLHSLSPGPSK

Structure (SMILES) | IC50
O=[N+]([O-])c1cc2n[nH]cc2c2c1[nH]c1ccccc12 | 40 nM
COc1ccc2[nH]c3c([N+](=O)[O-])cc4n[nH]cc4c3c2c1 | 150 nM
O=[N+]([O-])c1cc2c[nH]nc2c2c1[nH]c1ccccc12 | 400 nM
COc1ccc2[nH]c3c([N+](=O)[O-])cc4c[nH]nc4c3c2c1 | 220 nM
O=[N+]([O-])c1cc2[nH]ncc2c2c1[nH]c1ccc(Cl)cc12 | 200 nM
Nc1cc2[nH]ncc2c2c1[nH]c1ccc(Cl)cc12 | 1100 nM

target: T2, Serine/threonine-protein kinase pim-1; experiment: Inhibition of human PIM1 assessed as residual activity using RSRHSSYPAGT as substrate at 1 uM after 30 mins; settings: not given
Target sequence in this assay (P11309 whole entry, looked up): as the sequence (P11309 whole entry) above

Structure (SMILES) | Activity
Nc1cc2cn[nH]c2c2c1[nH]c1ccc(Cl)cc12 | 85%
Nc1cc2[nH]ncc2c2c1[nH]c1ccccc12 | 61%
O=[N+]([O-])c1cc2[nH]ncc2c2c1[nH]c1ccccc12 | 14%
O=[N+]([O-])c1cc2[nH]ncc2c2c1[nH]c1ccc(Cl)cc12 | 48%
Nc1cc2[nH]ncc2c2c1[nH]c1ccc(Cl)cc12 | 45%
Nc1cc2cn[nH]c2c2c1[nH]c1ccccc12 | 98%
O=[N+]([O-])c1cc2cn[nH]c2c2c1[nH]c1ccccc12 | 44%
COc1ccc2[nH]c3c(N)cc4[nH]ncc4c3c2c1 | 70%

Continued, values first:

Activity | Structure (SMILES)
29% | COc1ccc2[nH]c3c([N+](=O)[O-])cc4[nH]ncc4c3c2c1
41% | COc1ccc2[nH]c3c([N+](=O)[O-])cc4cn[nH]c4c3c2c1
69% | O=[N+]([O-])c1cc2cn[nH]c2c2c1[nH]c1ccc(Cl)cc12
93% | COc1ccc2[nH]c3c(N)cc4cn[nH]c4c3c2c1

target: T2, Serine/threonine-protein kinase pim-1; experiment: Inhibition of human PIM1 assessed as residual activity using RSRHSSYPAGT as substrate at 10 uM after 30 mins; settings: not given
Target sequence in this assay (P11309 whole entry, looked up): as the sequence (P11309 whole entry) above

Structure (SMILES) | Activity
Nc1cc2cn[nH]c2c2c1[nH]c1ccc(Cl)cc12 | 29%
Nc1cc2[nH]ncc2c2c1[nH]c1ccccc12 | 16%
O=[N+]([O-])c1cc2[nH]ncc2c2c1[nH]c1ccccc12 | 15%
O=[N+]([O-])c1cc2[nH]ncc2c2c1[nH]c1ccc(Cl)cc12 | 39%
Nc1cc2[nH]ncc2c2c1[nH]c1ccc(Cl)cc12 | 8%
Nc1cc2cn[nH]c2c2c1[nH]c1ccccc12 | 54%
O=[N+]([O-])c1cc2cn[nH]c2c2c1[nH]c1ccccc12 | 26%
COc1ccc2[nH]c3c(N)cc4[nH]ncc4c3c2c1 | 23%

The remaining lines, values ahead:

Activity | Structure (SMILES)
13% | COc1ccc2[nH]c3c([N+](=O)[O-])cc4[nH]ncc4c3c2c1
39% | COc1ccc2[nH]c3c([N+](=O)[O-])cc4cn[nH]c4c3c2c1
60% | O=[N+]([O-])c1cc2cn[nH]c2c2c1[nH]c1ccc(Cl)cc12
43% | COc1ccc2[nH]c3c(N)cc4cn[nH]c4c3c2c1

— ChEMBL document CHEMBL2396576, “Identification of 1,6-dihydropyrazolo[4,3-c]carbazoles and 3,6-dihydropyrazolo[3,4-c]carbazoles as new Pim kinase inhibitors” (Bioorg Med Chem, 2013)
